In ChEMBL document CHEMBL1629439, “High-throughput identification of antibacterials against methicillin-resistant Staphylococcus aureus (MRSA) and the transglycosylase” (Bioorg Med Chem, 2010):
pIC50, pKi: −log10 of the molar value. Converted amounts (≈) assume the structure as drawn. The source made the active and inactive calls. The calls are words filed in the database; no cut-off is given here.

Columns and labels:
Staphylococcus aureus [1] = experiment: Antimicrobial activity against oxacillin- and methicillin-resistant Staphylococcus aureus isolate Sa-OXA-R2 after 18 to 24 hrs by alamar blue assay; assay type: functional
Procedure, shortened: (§1)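 Broth microdilution per NCCLS standard, Mueller-Hinton broth, 8-point twofold dilutions; exponentially growing cells at 5 10^5 cells/ml with compound, 18–24 h at 37 C; 20% Alamar blue added, fluorescence read; MIC90 taken as lowest concentration preventing at least 90% growth.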

Bacillus subtilis = experiment: Antimicrobial activity against Bacillus subtilis ATCC 23857 after 18 to 24 hrs by alamar blue assay; assay type: functional
Procedure, shortened: (§2)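 Broth microdilution per NCCLS in Mueller-Hinton broth, 8-point twofold dilutions, 384-well format. Exponential-phase cells at 5 × 10^5 cells/ml incubated with compound 18–24 h at 37 °C, then 20% Alamar blue added and fluorescence read. MIC90 taken as the lowest concentration preventing at least 90% bacterial growth.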

Escherichia coli [2] = experiment: Antimicrobial activity against Escherichia coli ATCC […] after 18 to 24 hrs by alamar blue assay; assay type: functional; settings: Escherichia coli; procedure, shortened: as §2
Pseudomonas aeruginosa = experiment: Antimicrobial activity against Pseudomonas aeruginosa ATCC 25619 after 18 to 24 hrs by alamar blue assay; assay type: functional; settings: Pseudomonas aeruginosa, ATCC 25619; read-out: MIC; procedure, shortened: as §2
Acinetobacter baumannii = experiment: Antimicrobial activity against Acinetobacter baumannii ATCC 49139 after 18 to 24 hrs by alamar blue assay; assay type: functional; settings: Acinetobacter baumannii, ATCC 49139; read-out: MIC; procedure, shortened: as §2
[3] = system: Stenotrophomonas maltophilia; experiment: Antimicrobial activity against Stenotrophomonas maltophilia ATCC 13637 after 18 to 24 hrs by alamar blue assay; assay type: functional; settings: Stenotrophomonas maltophilia, ATCC 13637; read-out: MIC; procedure, shortened: as §2
Serratia marcescens = experiment: Antimicrobial activity against Serratia marcescens ATCC 14756 after 18 to 24 hrs by alamar blue assay; assay type: functional; settings: Serratia marcescens, ATCC 14756; read-out: MIC; procedure, shortened: as §2
[4] = system: Mycolicibacterium smegmatis; experiment: Antimicrobial activity against Mycobacterium smegmatis BCRC 11565 after 18 to 24 hrs by alamar blue assay; assay type: functional; settings: Mycolicibacterium smegmatis, BCRC 11565; procedure, shortened: as §2
[5] = Inhibition of transglycosylase assessed as inhibition of NBD- labelled lipid II polymerization
Procedure, shortened: (§3)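 100 µM NBD-labelled lipid II incubated 30 min with full-length PBP (EC, SA or Mtb) and 10 ng/µl N-acetylmuramidase in 50 mM Tris-HCl pH 8.0, 10 mM MgCl2, 0.1% Triton X-100, 10% DMSO, 15% MeOH. Supernatant run on anion-exchange HPLC with 20 mM–0.5 M ammonium acetate gradient. Inhibition calculated from substrate peak-area percentage. IC50 determined. S. aureus strains share one SA enzyme.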

[6] = Displacement of fluorescein-labeled moenomycin from transglycosylase in Escherichia coli ATCC […] assessed as inhibition of lipid II polymerization after 30 mins by fluorescence anisotropy binding assay; design: species or system Staphylococcus aureus
Procedure, shortened: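 Full-length bifunctional PBP (TGase) at 10 µg/ml mixed with 100 nM fluorescent moenomycin in 10 mM Tris, 100 mM NaCl, pH 8.0, in 1536-well plates. 1 µl of 1 mM compound stock added. 10 µM moenomycin and 2.5% DMSO served as positive and negative controls. After 30 min, drop in fluorescence anisotropy read. Ki derived from Kd and IC50. Same SA enzyme serves all S. aureus strains.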

Staphylococcus aureus [7] = experiment: Antimicrobial activity against methicillin-resistant Staphylococcus aureus isolate NTUH4722 after 18 to 24 hrs by alamar blue assay; assay type: functional; procedure, shortened: as §1
[8] = Inhibition of transglycosylase in Escherichia coli ATCC […] assessed as inhibition of NBD- labelled lipid II polymerization; procedure, shortened: as §3
[9] = Inhibition of transglycosylase in Staphylococcus aureus ATCC 29213 assessed as inhibition of NBD- labelled lipid II polymerization; procedure, shortened: as §3
[10] = Inhibition of transglycosylase in Staphylococcus aureus ATCC 33592 assessed as inhibition of NBD- labelled lipid II polymerization; procedure, shortened: as §3
[11] = Inhibition of transglycosylase in Staphylococcus aureus isolate NTUH4722 assessed as inhibition of NBD- labelled lipid II polymerization; procedure, shortened: as §3
[12] = Inhibition of transglycosylase in Staphylococcus aureus isolate Sa-OXA-R2 assessed as inhibition of NBD- labelled lipid II polymerization; procedure, shortened: as §3
Staphylococcus aureus [13] = experiment: Antimicrobial activity against methicillin-resistant Staphylococcus aureus ATCC 33592 after 18 to 24 hrs by alamar blue assay; assay type: functional; settings: Staphylococcus aureus, ATCC 33592; procedure, shortened: as §1
Staphylococcus aureus [14] = experiment: Antimicrobial activity against wild-type Staphylococcus aureus ATCC 29213 after 18 to 24 hrs by alamar blue assay; settings: Staphylococcus aureus, ATCC 29213
[15] = Displacement of fluorescein-labeled moenomycin from Mycobacterium tuberculosis transglycosylase assessed as inhibition of lipid II polymerization after 30 mins by fluorescence anisotropy binding assay
Procedure, shortened: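 Full-length bifunctional PBP (10 µg/ml) with 100 nM fluorescein-labelled moenomycin in 10 mM Tris, 100 mM NaCl, pH 8.0; compound added from 1 mM stocks; 30 min incubation, anisotropy decrease read; 10 µM moenomycin and 2.5% DMSO controls. For dose series, Ki derived from probe Kd and IC50.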

[16] = Inhibition of Mycobacterium tuberculosis transglycosylase assessed as inhibition of NBD- labelled lipid II polymerization
Procedure, shortened: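 Full-length PBP incubated 30 min with 100 µM NBD-labelled lipid II, 10 ng/µl N-acetylmuramidase in 50 mM Tris-HCl pH 8.0, 10 mM MgCl2, 0.1% Triton X-100, 10% DMSO, 15% MeOH; supernatant on anion-exchange HPLC, ammonium acetate gradient (20 mM–0.5 M); inhibition from substrate peak area percentage.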

Escherichia coli [17] = experiment: Displacement of fluorescein-labeled moenomycin from transglycosylase in Escherichia coli ATCC […] assessed as inhibition of lipid II polymerization at 100 uM after 30 mins by fluorescence anisotropy binding assay

Structure (SMILES)	MIC90 (Staphylococcus aureus [1]) [µM]	MIC (Bacillus subtilis) [µg/mL]	MIC90 (Escherichia coli [2]) [µM]	MIC (Pseudomonas aeruginosa) [µg/mL]	MIC (Acinetobacter baumannii) [µg/mL]	MIC [3] [µg/mL]	MIC (Serratia marcescens) [µg/mL]	MIC90 [4] [µM]	IC90 [5] [µM]	pKi [6]	MIC90 (Staphylococcus aureus [7]) [µM]	pIC50 [8]	pIC50 [9]	pIC50 [10]	pIC50 [11]	pIC50 [12]	MIC90 (Staphylococcus aureus [13]) [µM]	MIC90 (Staphylococcus aureus [14]) [µM]	also measured
O=C(c1ccc(Cl)cc1)c1ccc(Oc2ccc(Cl)cc2)c(NC(=O)c2cc(I)cc(I)c2O)c1	11 (≈ 8.03 µg/mL)	< 0.03	> 512	16 (≈ 21.9 µM)	16 (≈ 21.9 µM)	16 (≈ 21.9 µM)	16 (≈ 21.9 µM)	44 (≈ 32.1 µg/mL)	< 25	4.17	11 (≈ 8.03 µg/mL)	5.68	5.03	5.03	5.03	5.03	5.5 (≈ 4.02 µg/mL)	11 (≈ 8.03 µg/mL)	–
Cc1ccc(C(C)C)c(Oc2ccccc2NC(=O)c2cc(I)cc(I)c2O)c1	13 (≈ 7.97 µg/mL)	< 0.03	> 512	16 (≈ 26.1 µM)	16 (≈ 26.1 µM)	16 (≈ 26.1 µM)	16 (≈ 26.1 µM)	13 (≈ 7.97 µg/mL)	< 25	4.01	1.6 (≈ 0.981 µg/mL)	5.14	4.56	4.56	4.56	4.56	3.3 (≈ 2.02 µg/mL)	6.5 (≈ 3.99 µg/mL)	–
CCc1ccc2oc(-c3cccc(NC(=O)c4ccc([N+](=O)[O-])o4)c3)nc2c1	1 (≈ 0.377 µg/mL)	0.06 (≈ 0.159 µM)	> 512	128 (≈ 339 µM)	12 (≈ 31.8 µM)	32 (≈ 84.8 µM)	32 (≈ 84.8 µM)	0.5 (≈ 0.189 µg/mL)	–	4.01	1 (≈ 0.377 µg/mL)	4.52	–	–	–	–	0.5 (≈ 0.189 µg/mL)	1 (≈ 0.377 µg/mL)	–
C=C(C/C=C(\C)CCC=C(C)C)CCC(C)(C)/C=C/CC/C(C)=C/CO[C@@H](COP(=O)(O)O[C@H]1O[C@H](C(N)=O)[C@@](C)(O)[C@H](OC(N)=O)[C@H]1O[C@@H]1O[C@H](CO[C@@H]2O[C@H](CO)[C@@H](O)[C@H](O)[C@H]2O)[C@@H](O[C@@H]2O[C@H](C)[C@@H](O[C@@H]3O[C@H](C(=O)NC4=C(O)CCC4=O)[C@H](O)[C@H](O)[C@H]3O)[C@H](O)[C@H]2NC(C)=O)[C@H](O)[C@H]1NC(C)=O)C(=O)O [MOENOMYCIN A]	33 (≈ 52.2 µg/mL)	–	160 (≈ 253 µg/mL)	–	–	–	–	2.5 (≈ 3.96 µg/mL)	–	5.96	33 (≈ 52.2 µg/mL)	7.55	7.47	7.47	7.47	7.47	11 (≈ 17.4 µg/mL)	3 (≈ 4.75 µg/mL)	pKi [15]: 5.01; pIC50 [16]: 7.30
Cc1ccc(C(C)C)c(Oc2cc(Cl)ccc2NC(=O)c2cc(Br)cc(Br)c2O)c1	0.45 (≈ 0.249 µg/mL)	< 0.03	> 512	16 (≈ 28.9 µM)	16 (≈ 28.9 µM)	16 (≈ 28.9 µM)	16 (≈ 28.9 µM)	3.6 (≈ 1.99 µg/mL)	< 25	–	1.8 (≈ 0.997 µg/mL)	5.57	4.71	4.71	4.71	4.71	1.8 (≈ 0.997 µg/mL)	1.8 (≈ 0.997 µg/mL)	Activity (Escherichia coli [17]): inactive
